Values after ≈ are worked out from the molar mass of the structure shown.
How the values were obtained:
[1] = Ratio of drug level in brain to plasma in rat by microdialysis assay
[2] = target: T1, Cannabinoid receptor 1 (Homo sapiens, UniProt P21554); assay: Agonist activity at human CB1 receptor expressed in HEK293 cells assessed as [35S]GTPgamma binding relative to WIN55212-2; assay type: functional, cell-based
Summary of the method: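 GTPγ35S binding on membranes from HEK293 EBNA cells stably transfected with cloned human CB1; Emax relative to WIN55,212-2 as reference agonist; means of at least three measurements.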

[3] = Intrinsic clearance in human liver microsomes at 1 uM in presence of NADPH; assay type: ADME, Microsome; conditions: read-out: CLH
[4] = target: Cannabinoid receptor 2 (Homo sapiens, UniProt P34972); assay: Binding affinity to human CB2 receptor
[5] = Thermodynamic solubility of the compound at pH 7.4; conditions: buffer
[6] = target: T1, Cannabinoid receptor 1; assay: Agonist activity at human CB1 receptor expressed in HEK293 cells assessed as [35S]GTPgamma binding; assay type: functional, cell-based
[7] = target: T1, Cannabinoid receptor 1; assay: Displacement of [3H]CP55940 from human CB1 receptor expressed in HEK293 cells; assay type: cell-based
[8] = target: Voltage-gated inwardly rectifying potassium channel KCNH2 (Homo sapiens, UniProt Q12809)
[9] = Apparent permeability from apical to basal side of human Caco2 cells at 10 uM; conditions: Caco-2
[10] = Intrinsic clearance in rat liver microsomes; assay type: ADME, Microsome; conditions: read-out: CLH
Summary of the method: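 Rat liver microsomes; intrinsic clearance expressed per mg microsomal protein.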

[11] = Tmax in Sprague-Dawley rat at 9 umol/kg, po; assay type: ADME, organism-based; conditions: in vivo
[12] = target: Cytochrome P450 2C9 (Homo sapiens, UniProt P11712); assay: Inhibition of CYP2C9 in human liver microsomes; assay type: ADME, Microsome
[13] = Cmax in Sprague-Dawley rat at 9 umol/kg, po; assay type: ADME, organism-based; set-up: dose 9 umol/kg, route oral; conditions: in vivo
[14] = target: Cytochrome P450 2C19 (Homo sapiens, UniProt P33261); assay: Inhibition of CYP2C19 in human liver microsomes; assay type: ADME, Microsome
Summary of the method: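 IC50 determined in human liver microsomes as part of a five-isoform panel (CYP1A2, CYP2C9, CYP2C19, CYP2D6, CYP3A4) to assess drug-interaction potential.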

[15] = system: Plasma; assay: Plasma concentration in rat carrageenan inflammatory pain model at 100 umol/kg, sc; assay type: ADME, cell-free
Summary of the method: (§1)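 Rats in carrageenan inflammatory pain model dosed sc at 10, 30 or 100 µmol/kg; total plasma and brain levels by protein precipitation with ACN (brain homogenised first), centrifugation 9000g, 30 min, 4 °C, then reversed-phase LC-electrospray MS/MS against a serial-dilution calibration curve.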

[16] = Plasma protein binding in Sprague-Dawley rat; assay type: ADME, cell-free; conditions: read-out: PPB (converted)
[17] = system: Brain; assay: Drug uptake in carrageenan inflammatory pain model of rat brain at 10 to 100 umol/kg, sc; assay type: ADME, organism-based; conditions: in vivo; summary of the method: as §1
[18] = system: Plasma; assay: Plasma concentration in rat carrageenan inflammatory pain model at 10 umol/kg, sc; assay type: ADME, cell-free; summary of the method: as §1
[19] = target: Cytochrome P450 2D6 (Homo sapiens, UniProt P10635); assay: Inhibition of CYP2D6 in human liver microsomes; assay type: ADME, Microsome
[20] = Clearance in Sprague-Dawley rat at 2 umol/kg, iv; assay type: ADME, organism-based; conditions: in vivo
[21] = target: Cytochrome P450 3A4 (Homo sapiens, UniProt P08684); assay: Inhibition of CYP3A4 in human liver microsomes; assay type: ADME, Microsome
[22] = system: Plasma; assay: Plasma concentration in rat carrageenan inflammatory pain model at 30 umol/kg, sc; assay type: ADME, cell-free; summary of the method: as §1
[23] = target: T2, Cytochrome P450 1A2 (Homo sapiens, UniProt P05177); assay: Inhibition of CYP1A2 in human liver microsomes; assay type: ADME, Microsome
T2 sequence (P05177 whole entry): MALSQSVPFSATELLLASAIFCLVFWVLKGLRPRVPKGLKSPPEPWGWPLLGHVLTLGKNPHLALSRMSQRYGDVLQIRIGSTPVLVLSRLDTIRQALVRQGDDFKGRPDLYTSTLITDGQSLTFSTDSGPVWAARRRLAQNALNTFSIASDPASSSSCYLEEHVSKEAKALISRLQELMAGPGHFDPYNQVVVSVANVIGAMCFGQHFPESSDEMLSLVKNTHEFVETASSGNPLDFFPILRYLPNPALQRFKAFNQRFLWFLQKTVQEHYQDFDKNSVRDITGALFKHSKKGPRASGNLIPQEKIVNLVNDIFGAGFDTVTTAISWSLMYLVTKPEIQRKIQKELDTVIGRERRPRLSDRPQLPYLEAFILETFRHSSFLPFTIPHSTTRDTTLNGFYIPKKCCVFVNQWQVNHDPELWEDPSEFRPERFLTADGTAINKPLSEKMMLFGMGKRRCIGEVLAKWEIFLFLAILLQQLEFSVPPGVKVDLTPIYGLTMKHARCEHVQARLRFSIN

[24] = Terminal half life in Sprague-Dawley rat at 2 umol/kg, iv; assay type: ADME, organism-based; conditions: in vivo, read-out: beta t1/2 (converted)
[25] = Volume of distribution at steady state in Sprague-Dawley rat at 2 umol/kg, iv; assay type: ADME, organism-based; conditions: in vivo, read-out: Vdss
[26] = Oral bioavailability in Sprague-Dawley rat at 9 umol/kg; assay type: ADME, organism-based; conditions: in vivo
[27] = system: Rattus norvegicus; assay: Analgesic activity in sc dosed rat assessed as reversal of carrageenan-induced heat hyperalgesia; assay type: functional, organism-based
Summary of the method: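 Rat carrageenan inflammatory pain model; reversal of heat hyperalgesia after subcutaneous dosing at 10, 30 and 100 µmol/kg.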

T1 sequence (P21554 whole entry): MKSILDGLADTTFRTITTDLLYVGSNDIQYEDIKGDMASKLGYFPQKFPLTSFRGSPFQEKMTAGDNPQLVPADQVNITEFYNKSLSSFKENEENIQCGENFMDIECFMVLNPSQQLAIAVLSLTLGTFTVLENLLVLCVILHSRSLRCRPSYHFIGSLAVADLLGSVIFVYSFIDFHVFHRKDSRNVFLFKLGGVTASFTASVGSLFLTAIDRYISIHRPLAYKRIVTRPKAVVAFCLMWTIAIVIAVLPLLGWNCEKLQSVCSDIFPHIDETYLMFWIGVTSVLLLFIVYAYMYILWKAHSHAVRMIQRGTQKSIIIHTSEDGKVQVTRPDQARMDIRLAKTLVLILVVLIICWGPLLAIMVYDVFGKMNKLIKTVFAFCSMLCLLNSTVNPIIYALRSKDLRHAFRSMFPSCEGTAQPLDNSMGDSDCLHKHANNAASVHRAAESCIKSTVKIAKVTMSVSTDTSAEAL
Sequence of Cannabinoid receptor 2 (P34972 whole entry): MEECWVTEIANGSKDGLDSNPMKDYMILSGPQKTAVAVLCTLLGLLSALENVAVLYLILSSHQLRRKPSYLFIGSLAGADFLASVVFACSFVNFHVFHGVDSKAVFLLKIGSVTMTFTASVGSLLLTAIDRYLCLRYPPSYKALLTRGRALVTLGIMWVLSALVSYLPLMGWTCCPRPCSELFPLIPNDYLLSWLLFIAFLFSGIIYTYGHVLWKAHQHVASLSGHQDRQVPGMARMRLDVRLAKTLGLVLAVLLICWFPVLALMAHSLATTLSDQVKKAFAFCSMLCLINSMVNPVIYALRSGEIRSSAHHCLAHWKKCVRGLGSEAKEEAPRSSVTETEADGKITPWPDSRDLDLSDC
Sequence of Voltage-gated inwardly rectifying potassium channel KCNH2 (Q12809 whole entry): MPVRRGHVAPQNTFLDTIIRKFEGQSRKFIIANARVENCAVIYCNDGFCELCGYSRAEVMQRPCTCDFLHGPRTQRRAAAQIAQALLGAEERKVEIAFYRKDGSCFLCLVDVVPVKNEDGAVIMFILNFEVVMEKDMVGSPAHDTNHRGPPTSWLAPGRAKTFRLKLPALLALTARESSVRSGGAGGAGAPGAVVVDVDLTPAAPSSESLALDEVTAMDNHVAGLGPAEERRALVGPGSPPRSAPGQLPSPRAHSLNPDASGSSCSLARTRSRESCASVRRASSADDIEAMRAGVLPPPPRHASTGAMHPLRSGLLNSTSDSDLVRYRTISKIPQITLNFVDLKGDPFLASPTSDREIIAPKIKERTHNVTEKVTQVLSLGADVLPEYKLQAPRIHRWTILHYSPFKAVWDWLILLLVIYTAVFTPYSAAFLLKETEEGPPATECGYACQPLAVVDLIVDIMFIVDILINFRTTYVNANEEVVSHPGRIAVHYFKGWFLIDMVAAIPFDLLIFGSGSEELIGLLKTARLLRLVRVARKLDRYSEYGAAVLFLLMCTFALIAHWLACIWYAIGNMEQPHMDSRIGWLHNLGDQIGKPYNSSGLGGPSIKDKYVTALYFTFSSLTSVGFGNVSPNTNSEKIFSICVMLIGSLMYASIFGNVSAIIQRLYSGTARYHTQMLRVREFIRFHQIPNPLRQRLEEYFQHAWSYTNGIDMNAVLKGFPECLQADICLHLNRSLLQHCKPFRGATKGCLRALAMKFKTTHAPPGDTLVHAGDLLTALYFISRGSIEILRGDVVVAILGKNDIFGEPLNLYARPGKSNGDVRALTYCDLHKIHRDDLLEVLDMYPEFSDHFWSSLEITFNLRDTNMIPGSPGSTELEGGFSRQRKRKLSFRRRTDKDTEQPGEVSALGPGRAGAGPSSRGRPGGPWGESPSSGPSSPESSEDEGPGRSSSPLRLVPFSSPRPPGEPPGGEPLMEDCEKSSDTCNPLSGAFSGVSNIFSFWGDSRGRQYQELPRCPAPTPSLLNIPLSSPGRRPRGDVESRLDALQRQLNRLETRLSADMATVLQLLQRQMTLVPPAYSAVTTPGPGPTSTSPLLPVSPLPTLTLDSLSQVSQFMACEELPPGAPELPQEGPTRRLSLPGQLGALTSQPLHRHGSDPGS
Sequence of Cytochrome P450 3A4 (P08684 whole entry): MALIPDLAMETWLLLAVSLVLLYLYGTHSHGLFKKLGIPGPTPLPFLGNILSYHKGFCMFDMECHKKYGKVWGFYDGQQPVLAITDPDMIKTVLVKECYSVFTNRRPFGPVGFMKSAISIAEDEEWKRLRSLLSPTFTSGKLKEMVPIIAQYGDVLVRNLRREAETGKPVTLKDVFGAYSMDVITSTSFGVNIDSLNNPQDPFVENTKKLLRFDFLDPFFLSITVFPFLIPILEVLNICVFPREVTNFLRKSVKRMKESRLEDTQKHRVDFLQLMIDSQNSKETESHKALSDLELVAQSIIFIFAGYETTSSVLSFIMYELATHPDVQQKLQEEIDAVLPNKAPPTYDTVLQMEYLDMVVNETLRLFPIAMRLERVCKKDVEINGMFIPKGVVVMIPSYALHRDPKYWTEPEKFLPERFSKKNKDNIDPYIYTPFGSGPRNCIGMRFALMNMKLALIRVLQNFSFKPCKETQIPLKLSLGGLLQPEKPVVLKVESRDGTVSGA
Sequence of Cytochrome P450 2C19 (P33261 whole entry, canonical isoform): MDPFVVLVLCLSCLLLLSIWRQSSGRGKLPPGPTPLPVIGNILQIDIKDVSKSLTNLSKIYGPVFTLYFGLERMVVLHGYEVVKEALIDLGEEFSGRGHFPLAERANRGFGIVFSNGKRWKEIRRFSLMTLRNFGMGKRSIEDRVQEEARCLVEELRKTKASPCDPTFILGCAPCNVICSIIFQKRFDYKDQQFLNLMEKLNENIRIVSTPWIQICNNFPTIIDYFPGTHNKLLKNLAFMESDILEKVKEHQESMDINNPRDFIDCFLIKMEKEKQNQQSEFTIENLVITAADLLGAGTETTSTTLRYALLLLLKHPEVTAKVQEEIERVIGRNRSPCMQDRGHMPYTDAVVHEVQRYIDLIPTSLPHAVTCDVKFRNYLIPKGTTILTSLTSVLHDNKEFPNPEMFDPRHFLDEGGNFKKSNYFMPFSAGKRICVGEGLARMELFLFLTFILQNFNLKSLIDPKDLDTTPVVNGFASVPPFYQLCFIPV
Sequence of Cytochrome P450 2D6 (P10635 whole entry): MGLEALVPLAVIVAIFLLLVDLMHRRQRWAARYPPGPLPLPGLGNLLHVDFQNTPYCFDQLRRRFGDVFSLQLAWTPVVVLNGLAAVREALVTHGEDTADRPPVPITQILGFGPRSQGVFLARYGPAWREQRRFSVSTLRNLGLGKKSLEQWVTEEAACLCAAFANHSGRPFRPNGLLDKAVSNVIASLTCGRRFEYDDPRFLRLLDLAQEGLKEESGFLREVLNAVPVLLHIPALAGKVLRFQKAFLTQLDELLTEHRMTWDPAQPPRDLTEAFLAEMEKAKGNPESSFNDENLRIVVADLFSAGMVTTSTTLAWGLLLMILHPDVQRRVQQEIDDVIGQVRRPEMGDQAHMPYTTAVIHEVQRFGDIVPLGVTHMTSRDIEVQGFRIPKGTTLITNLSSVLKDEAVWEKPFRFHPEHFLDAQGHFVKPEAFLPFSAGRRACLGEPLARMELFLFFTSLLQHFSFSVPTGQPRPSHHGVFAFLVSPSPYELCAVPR
Sequence of Cytochrome P450 2C9 (P11712 whole entry): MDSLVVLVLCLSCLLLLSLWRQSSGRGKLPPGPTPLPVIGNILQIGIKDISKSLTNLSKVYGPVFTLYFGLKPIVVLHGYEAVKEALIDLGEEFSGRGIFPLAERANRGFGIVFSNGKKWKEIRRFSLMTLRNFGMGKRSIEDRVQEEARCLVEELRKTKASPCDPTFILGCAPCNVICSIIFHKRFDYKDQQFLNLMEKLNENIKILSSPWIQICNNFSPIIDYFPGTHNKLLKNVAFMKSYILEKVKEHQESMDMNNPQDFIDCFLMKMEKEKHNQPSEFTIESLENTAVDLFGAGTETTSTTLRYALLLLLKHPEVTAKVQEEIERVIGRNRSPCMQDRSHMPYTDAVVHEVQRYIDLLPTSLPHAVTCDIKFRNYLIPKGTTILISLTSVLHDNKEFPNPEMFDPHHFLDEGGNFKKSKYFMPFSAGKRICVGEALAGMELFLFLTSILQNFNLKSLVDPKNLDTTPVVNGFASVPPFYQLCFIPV

| Structure (SMILES) | Kp [1] | Emax [2] | microsomal CLint at 1 µM [3] | solubility thermodynamic [5] | EC50 [6] | Ki [7] | further results |
| --- | --- | --- | --- | --- | --- | --- | --- |
| CCNC(=O)CC[C@@H](CO)N(C)C(=O)c1ccc2c(c1)c1c(n2C)CC[C@@H](C2CCOCC2)C1 | 0.011 | 126% | 21 µL/min/mg |  |  |  |  |
| CN(CC(=O)NC1CC1)C(=O)c1ccc2c(c1)c1c(n2C)CCC(C2CCOCC2)C1 (racemic) |  | 121% | 37 µL/min/mg | 108 µM (≈ 45.7 µg/mL) |  |  | Ki [4]: 26.3 nM |
| CCN(CC(=O)NC1CC1)C(=O)c1ccc2c(c1)c1c(n2C)CC[C@H](C2CCOCC2)C1 |  | 106% |  | 49 µM (≈ 21.4 µg/mL) | 24.2 nM | 17.3 nM |  |
| CN(CCC(=O)NC1CC1)C(=O)c1ccc2c(c1)c1c(n2C)CCC(C2CCOCC2)C1 (configuration not stated) |  |  |  | 523 µM (≈ 229 µg/mL) |  |  |  |
| CN(C(=O)c1ccc2c(c1)c1c(n2C)CC[C@@H](C2CCOCC2)C1)[C@H](CO)CCC(=O)NCCF | 0.025 | 118% | 27 µL/min/mg | 1310 µM (≈ 639 µg/mL) |  |  | IC50 [8]: > 33000 nM; Papp A→B at 10 µM [9]: 0.11 ×10⁻⁶ cm/s |
| CONC(=O)CCCN(C)C(=O)c1ccc2c(c1)c1c(n2C)CC[C@@H](C2CCOCC2)C1 |  | 104% | 36 µL/min/mg | 1330 µM (≈ 587 µg/mL) |  |  | IC50 [8]: > 33000 nM |
| CCN(CC(=O)NCCF)C(=O)c1ccc2c(c1)c1c(n2C)CC[C@@H](C2CCOCC2)C1 | 0.068 | 107% | 33 µL/min/mg | 71 µM (≈ 31.5 µg/mL) | 9.8 nM |  |  |
| Cn1c2c(c3cc(C(=O)NCCCC(=O)NC4CC4)ccc31)CC(C1CCOCC1)CC2 (configuration not stated) |  |  | 47 µL/min/mg | 1 µM (≈ 0.438 µg/mL) |  |  | IC50 [8]: > 31000 nM |
| CN(CC(=O)NC1CC1)C(=O)c1ccc2c(c1)c1c(n2C)CC[C@H](C2CCOCC2)C1 |  | 111% | 38 µL/min/mg | 63 µM (≈ 26.7 µg/mL) | 446 nM | 177 nM | Ki [4]: 49.1 nM |
| CNC(=O)CCCN(C)C(=O)c1ccc2c(c1)c1c(n2C)CC[C@@H](C2CCOCC2)C1 | 0.02 | 116% | 26 µL/min/mg | 1120 µM (≈ 478 µg/mL) | 51.4 nM | 29.3 nM | microsomal CLint [10]: 61 µL/min/mg; Tmax [11]: 2.2 h; IC50 [12]: 7000 nM; Ki [4]: 15.5 nM; Cmax [13]: 6.3 µM; INH [14]: > 20 µM; concentration [15]: 50.7 µM; fraction unbound [16]: 0.021; Drug uptake [17]: Not Active; concentration [18]: 6.9 µM; Papp A→B at 10 µM [9]: 12 ×10⁻⁶ cm/s; INH [19]: > 20 µM; clearance [20]: 2.8 mL/min/kg; INH [21]: > 20 µM; concentration [22]: 9.1 µM; INH [23]: > 20 µM; half-life [24]: 2.4 h; Vd [25]: 0.3 L/kg; bioavailability [26]: 100%; Activity [27]: Dose-dependent effect |
| CCN(CC(=O)NC1CC1)C(=O)c1ccc2c(c1)c1c(n2C)CC[C@@H](C2CCOCC2)C1 | 0.09 | 106% | 36 µL/min/mg | 30 µM (≈ 13.1 µg/mL) | 1.9 nM | 4.2 nM | Papp A→B at 10 µM [9]: 23 ×10⁻⁶ cm/s |
| CN(CCCC(=O)NC1COC1)C(=O)c1ccc2c(c1)c1c(n2C)CC[C@@H](C2CCOCC2)C1 | 0.019 | 116% | 29 µL/min/mg | 1670 µM (≈ 781 µg/mL) | 43.7 nM |  |  |
| CNC(=O)CCCN(C)C(=O)c1ccc2c(c1)c1c(n2C)CCC(C2CCOCC2)C1 (racemic) |  | 121% | 27 µL/min/mg | 1550 µM (≈ 660 µg/mL) |  |  |  |

Source: ChEMBL document CHEMBL2029249, “N-Methyl-3-(tetrahydro-2H-pyran-4-yl)-2,3,4,9-tetrahydro-1H-carbazole-6-carboxamides as a novel class of cannabinoid receptors agonists with low CNS penetration” (Bioorg Med Chem Lett, 2012)
